GASC1_inh – inhibitors of human demethylase GASC-1 KDM4C | Q9H3R0 | GST-KDM4C 2-372, H3K9me3 peptide, LANCE TR-FRET | inhibition, % at 12.5 µM | hit rate 0.15% among 96,000;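 active = mean replicate inhibition above about 25%, with at least 55% of replicates also reaching it, limit read from the data, passing the limit was not always enough; inconclusive = only one of those two conditions met; inactive = neither condition met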
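System: N-terminal GST-fused human GASC-1 (KDM4C) fragment, residues 2-372; amount: enzyme final amount 10 nM; incubation: reaction 30 min RT, detection step 1 h RT; medium: HEPES buffer, pH 7.5, plus ascorbate; technique: LANCE TR-FRET, Eu antibody, ULight-streptavidin, EDTA, ex 340 nm, em 618/671 nm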
T_cruzi_growth-1 – inhibitors of T. cruzi proliferation. AID 624255. T. cruzi beta-gal in NIH3T3, GalScreen luminescence, 90 h. hit rate 5.9% among 77,000. inhibition, % at 8.34 µM;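 active = mean inhibition above about 93%, with at least 55% of replicates each passing it, limit read from the data, passing the limit was not always enough; inconclusive = only one of those two conditions holds; inactive = neither condition holds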
IDH1_mut_inh – inhibitors of human IDH1 R132H. O75874. IDH1 R132H reductase, diaphorase/resazurin fluorescence, 60 min. inhibition, % at 10 µM. hit rate 0.18% among 70,000; in the data active = inhibition above about 34%; inconclusive = no clear call, values can overlap the other calls; inactive = below about 11%;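 also: 0% = DMSO and 100% = no enzyme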
Target sequence (O75874 whole entry R132H): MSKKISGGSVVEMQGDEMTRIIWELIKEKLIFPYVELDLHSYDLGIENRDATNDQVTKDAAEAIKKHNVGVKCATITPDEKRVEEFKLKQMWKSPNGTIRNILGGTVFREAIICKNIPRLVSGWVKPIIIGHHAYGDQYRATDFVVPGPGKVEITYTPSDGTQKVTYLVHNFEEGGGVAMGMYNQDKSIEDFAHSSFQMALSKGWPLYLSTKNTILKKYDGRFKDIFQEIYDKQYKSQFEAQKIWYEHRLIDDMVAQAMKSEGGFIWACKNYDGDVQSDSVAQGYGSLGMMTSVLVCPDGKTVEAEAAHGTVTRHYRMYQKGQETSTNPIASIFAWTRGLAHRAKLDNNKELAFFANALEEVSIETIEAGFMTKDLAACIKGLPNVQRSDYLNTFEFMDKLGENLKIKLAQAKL
Pf_Dd2_inh – blocks growth of Plasmodium falciparum Dd2 parasites | hit rate 2.3% among 94,000 | P. falciparum Dd2 growth, SYBR Green, 72 h; stronger effect = lower value | activity change, % at 10 µM | AID 1159554; in the data active = activity change below about -80%; inconclusive = no clear call, values can overlap the other calls
T_cruzi_growth-2 – Trypanosoma cruzi proliferation inhibition | shares compounds with T_cruzi_growth-1 | T. cruzi beta-gal in NIH3T3, GalScreen luminescence, 90 h | inhibition, % at 8.35 µM | hit rate 72% among 5,600;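 active = mean replicate inhibition above about 95% and at least 55% of replicates individually reaching it, limit read from the data; inconclusive = only one of the two criteria is met; inactive = neither criterion is met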
T_cruzi_growth-3 – Trypanosoma cruzi proliferation inhibition; T. cruzi beta-gal in NIH3T3, GalScreen luminescence, 90 h; shares compounds with T_cruzi_growth-1; AID 651740; hit rate 21% among 5,600; inhibition, % at 2.09 µM;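 active = mean inhibition above about 95%, with at least 55% of replicates also reaching it, limit read from the data; inconclusive = meets just one of the two conditions; inactive = meets neither condition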;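 also: plate controls were neutral control median for no effect and positive control median for full effect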
3T3_cytotox – cytotoxicity in mouse NIH/3T3 fibroblasts | cytotoxicity (signal decrease), % at 8.35 µM | NIH/3T3 viability, CellTiter-Glo ATP luminescence, 90 h | hit rate 14% among 5,600 | shares compounds with T_cruzi_growth-1;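 active = mean signal decrease across replicates above about 35% based on untreated-well scatter, with enough replicates individually passing, limit read from the data; inconclusive = no rule stated though some were filed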;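 also: 0% = median of neutral control wells and 100% = median of positive control wells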
NIH3T3_tox_2 – NIH/3T3 (mouse) viability loss; shares compounds with T_cruzi_growth-1; NIH/3T3 viability, CellTiter-Glo ATP luminescence, 90 h; inhibition, % at 24.9 µM; hit rate 56% among 5,600;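 active = mean loss of cell viability signal at or above a set limit, and enough replicates individually reaching it; inconclusive = meets only the mean limit or only the replicate share; inactive = meets neither condition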;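 also: 0% = median of neutral control wells and 100% = median of positive control wells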
An asterisk follows results filed as active; ? = inconclusive; . = no result shown; + = active, no number. A selection: hits, their analogues and other compounds. The true share with any hit is near 5.8%.

SMILES GASC1_inh T_cruzi_growth-1 IDH1_mut_inh Pf_Dd2_inh T_cruzi_growth-2 T_cruzi_growth-3 3T3_cytotox NIH3T3_tox_2
C[C@@H]1CCCCO[C@H](CN(C)S(=O)(=O)c2ccccc2)[C@H](C)CN([C@H](C)CO)C(=O)c2cc(NS(=O)(=O)c3ccccc3)ccc2O1 0 107* . -43 115* 41 -21 -18
CCCC#Cc1ccc2c(c1)O[C@@H](CN(C)C(=O)CC1CC1)[C@@H](C)CN([C@@H](C)CO)S2(=O)=O -1 57 -3 -31 . . . .
C[C@@H]1CN([C@@H](C)CO)C(=O)c2cc(C#CC3CCCC3)cnc2O[C@H]1CN(C)S(=O)(=O)c1cccc(F)c1 2 115* 0 -42 103* 92 27 86*
C[C@@H]1CN([C@H](C)CO)C(=O)c2cc(NC(=O)c3ccccc3)ccc2O[C@@H](C)CCCCO[C@H]1CN(C)S(=O)(=O)c1cccs1 -2 75 0 -63 . . . .
COc1ccccc1-c1ccc2c(c1)O[C@H](CN(C)S(=O)(=O)c1ccc(F)cc1)[C@H](C)CN([C@H](C)CO)S2(=O)=O -1 102* 0 -37 103* 84 29 43*
COc1cccc(C#Cc2cnc3c(c2)C(=O)N([C@H](C)CO)C[C@@H](C)[C@@H](CN(C)C(C)=O)O3)c1 4 15 -9 -25 . . . .
C[C@H]1CN([C@@H](C)CO)C(=O)c2cccc(NC(=O)c3ccncc3)c2O[C@@H]1CN(C)Cc1ccc(-c2ccccc2)cc1 0 ? . -44 85 89 17 47*
C/C=C/c1ccc([C@H]2[C@@H](CO)N(CCC)[C@H]2CN(CC)C(=O)c2ccccn2)cc1 1 . . -41 . . . .
CCCC#Cc1ccc([C@@H]2[C@H]3CN(S(=O)(=O)c4ccccc4C)CCCCN3[C@H]2CO)cc1 2 111* . -51 96* ? ? 106*
C[C@@H]1CN([C@H](C)CO)C(=O)c2cc(NC(=O)c3ccncc3)ccc2O[C@@H](C)CCCCO[C@@H]1CN(C)S(=O)(=O)c1ccc(Cl)cc1 -1 ? . ? 95* 13 6 9
CCNC(=O)[C@@H]1[C@@H](CO)[C@@H]2Cn3c(ccc(C4=CCCCC4)c3=O)[C@H]1N2C(=O)Cc1ccccn1 1 . . 24 . . . .
CN1[C@@H]2c3ccc(-c4cncnc4)c(=O)n3C[C@@H]2[C@@H](CO)[C@@H]1C(=O)NC1Cc2ccccc2C1 9 + . . 61 -1 11 -3
CCCNC(=O)[C@H]1[C@H](CO)[C@H]2Cn3c(ccc(-c4ccccc4)c3=O)[C@@H]1N2C(=O)CC1CC1 0 106* . -14 82 3 3 -8
C[C@H]1CN([C@@H](C)CO)C(=O)Cc2cc(NC(=O)C3CCCCC3)ccc2O[C@@H]1CN(C)CC1CC1 2 -7 0 -21 . . . .
CC(C)CC#Cc1ccc2c(c1)O[C@H](CN(C)C(=O)NC1CCCC1)[C@@H](C)CN([C@@H](C)CO)S2(=O)=O -1 125* 0 3 103* 81 6 103*
Cc1ccc(-c2ccc3c(c2)O[C@@H](CN(C)Cc2ccccn2)[C@@H](C)CN([C@@H](C)CO)S3(=O)=O)cc1 5 74 . -42 . . . .
C[C@@H]1CN([C@H](C)CO)S(=O)(=O)c2ccc(C#Cc3ccccn3)cc2O[C@@H]1CN(C)Cc1ccc(F)cc1 -5 116* 0 -24 105* 64 11 24*
C[C@@H]1CN([C@H](C)CO)C(=O)c2cccc(NC(=O)Nc3ccc(C(F)(F)F)cc3)c2O[C@H]1CN(C)S(=O)(=O)c1ccc(F)cc1 -5 ? 6 10 108* 34 10 39*
C[C@@H]1CN([C@@H](C)CO)S(=O)(=O)c2ccc(-c3cccc(F)c3)cc2O[C@H]1CN(C)S(=O)(=O)c1ccc(F)cc1 1 113* . -78 101* 108* 49* 48*
CC(C)C#Cc1cnc2c(c1)C(=O)N([C@H](C)CO)C[C@@H](C)[C@@H](CN(C)C(=O)Nc1cccc(F)c1)O2 1 21 -1 -18 . . . .
C[C@H]1CN([C@@H](C)CO)C(=O)c2cccc(NC(=O)NC3CCCCC3)c2O[C@H]1CN(C)Cc1ccc(-c2ccccc2)cc1 2 74 . 9 . . . .
C/C=C/c1ccc([C@H]2[C@@H](CO)N(CC3CCCCC3)[C@H]2CNC(C)C)cc1 . . . -68 . . . .
C[C@@H]1CN([C@H](C)CO)C(=O)c2cc(NS(=O)(=O)c3cn(C)cn3)ccc2O[C@@H]1CN(C)S(=O)(=O)c1ccc(Cl)cc1 10 18 -2 7 . . . .
COc1cccc(NC(=O)Nc2ccc3c(c2)C(=O)N(C)C[C@H](OC)[C@@H](C)CN[C@H](C)CO3)c1 -1 -9 0 7 . . . .
C[C@H]1CN([C@@H](C)CO)S(=O)(=O)c2ccc(-c3ccccc3F)cc2O[C@H]1CN(C)Cc1ccncc1 4 107* -1 14 99* 92 32 56*
SMILES GASC1_inh T_cruzi_growth-1 IDH1_mut_inh Pf_Dd2_inh T_cruzi_growth-2 T_cruzi_growth-3 3T3_cytotox NIH3T3_tox_2
C[C@@H]1CCCCO[C@@H](CN(C)S(=O)(=O)c2ccccc2)[C@@H](C)CN([C@H](C)CO)C(=O)c2cc(NC(=O)Nc3ccc(C(F)(F)F)cc3)ccc2O1 0 56 1 -71 . . . .
COc1ccc(NC(=O)N(C)C[C@H]2Oc3ccc(NS(=O)(=O)c4cn(C)cn4)cc3C(=O)N([C@H](C)CO)C[C@H]2C)cc1 0 65 4 44 . . . .
CC(=O)N1CCCCN2[C@H](CO)[C@@H](c3ccc(-c4ccc(C)cc4)cc3)[C@H]2C1 -1 106* . 37 3 -15 21 74*
C[C@@H]1CN([C@H](C)CO)C(=O)c2cc(NC(=O)CCCCCC(=O)Nc3ccccc3N)ccc2O[C@@H](C)CCCCO[C@@H]1CN(C)S(=O)(=O)c1ccc(Cl)cc1 0 79 0 -78 . . . .
O=S(=O)(c1ccccc1)N1CC[C@H]2[C@H](CO)Nc3ccc(C#Cc4ccccc4F)cc3[C@H]21 0 . . -19 . . . .
COc1cccc(-c2ccc3c(c2)O[C@H](CN(C)C(=O)C2CCC2)[C@H](C)CN([C@@H](C)CO)S3(=O)=O)c1 0 103* -1 -39 95* 58 57* 78*
COc1ccc(S(=O)(=O)N(C)C[C@H]2OCCCC[C@H](C)Oc3ccc(NC(=O)Nc4ccc(F)cc4)cc3C(=O)N([C@H](C)CO)C[C@@H]2C)cc1 -3 ? . -41 105* 92 0 18
CCCC#Cc1ccc2c(c1)O[C@@H](CN(C)C(=O)c1ccccc1F)[C@H](C)CN([C@@H](C)CO)S2(=O)=O -2 112* -5 -81* 104* 77 32 85*

Screens deposited in PubChem BioAssay by Broad Institute.
